Reference: the EternaBench riboswitch data

Tested on: MS2 coat protein
Assay: apparent Kd, MS2 coat protein; higher = weaker binding; RNA-MaP array; FMN 200 µM where present
In short: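 Stalled E. coli RNA polymerase transcribed the designs on Illumina sequencing-chip clusters. SNAP-549-labelled MS2 coat protein was titrated from 0.7 or 1.5 nM, doubling to 3 µM, without and then with constant ligand, in 100 mM Tris-HCl pH 7.5, 80 mM KCl, 4 mM MgCl2, BSA, DTT, yeast tRNA and Tween-20. Per-cluster binding curves were fitted to green signal normalised to red-channel RNA signal and control-cluster median Fmax. The apparent Kd is the median of the filtered fits.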

[1] = designed as: ON switch for flavin mononucleotide, no ligand
[2] = ligand present: flavin mononucleotide, designed as: ON switch for flavin mononucleotide
[3] = designed as: OFF switch for flavin mononucleotide, no ligand
[4] = ligand present: flavin mononucleotide, designed as: OFF switch for flavin mononucleotide

| Sequence | apparent Kd [1] [nM] | apparent Kd [2] [nM] | apparent Kd [3] [nM] | apparent Kd [4] [nM] |
| --- | --- | --- | --- | --- |
| CGGAAUUGUACAGGAUAUGAGGGUGCCUGAGCCUCAGAAGGGUAGACCGACAUGAGGAUCACCCAUGUAUGUGGAUAACGUCCG | 75.5 | 336 | – | – |
| UUCAUCAAUGAAGGAUAUCUAUGUCCAACAUGAGGAUCACCCAUGUUGAGGAUCACCUAUGUGUAGGAGAAGGUUAAUAUAACU | 7.98 | 6.38 | – | – |
| AGACCGCUACGCCGGUUUCACGCACAGGAUAUGCGGUUACAUGAGGAUCACCCAUGUGGCCAUGUGUAGAAGGGUGGUUCGUGC | 37 | 30.1 | – | – |
| AAUAUAAAAGAGCUGGAUAACUCGACAUGAGGAUCACCCAUGUAGGAUAUCAGCACGAUAAGUGCUGAGAAGGACAACCAGCUC | – | – | 14.7 | 16.2 |
| AUCGUGAGUAAGGAUAUCACGCGACCCUUUCGGUGAGAAGGUGCCACAUGAGGAUCACCCAUGUGGGUCGUCGC | – | – | 15.6 | 15.9 |
| AUCUUGUAAGGAUAUCGUGCAAGUUUCAAAAGAGGCUUGUGCGAGAAGGUACAUGAGGAUCACCCAUGUAGGUU | – | – | 26.2 | 71.2 |
| UUAUUAUAUGUAGGAUAUGCAUAUUAUUAUUAUGCAGAAGGACAUGAGGAUCACCCAUGUAUAUUAUUAUUAUAUAUUAUAUGU | – | – | 41.2 | 86.1 |
| ACGCAGCUAGGUGAGGAUAUCGGUGGUAAAACAUGAGGAUCACCCAUGUCCGAAGCUCGGACUUCCGAGAAGGCGCCCGGCUGCA | 122 | 15.7 | – | – |
| GCUAAGAGUGUGAGGAUAUGCUGGUCCUUGGAUCAGCAGAAGGCACAUGAGGAUCACCCAUGUGAAAACUUAGC | – | – | 23.3 | 89.6 |
| AAUAAACAUGAGGAUCACCCAUGUAAUAUAAAUGGAGGAUAUGCAAUUAUUAAUUAUUAAGUAGAAGGUCGAAUAA | 73.9 | 73.6 | – | – |
| CCAUUUCAGUAAGGAUAUAUAAACAUGACGAUACAUGAGGAUCACCCAUGUGUAGAAGGUACUAAUACAUAUAAUGCAAUGUUC | – | – | 16.6 | 15.7 |
| AGUCGGAGCAGAGGAUAUAUACAUGAGGAUCACCCAUGUAAAGAUCAAAGCAGGAAACUGCAAGUAUAGAAGGCUGCUCCGACA | – | – | 108 | 231 |
| AAAAGACAUGAGGAUCACCCAUGUAAAAACAUAGGAGGAUAUGUCAUGAAAAAAGACUUGACAGAAGGCCUUUGUC | 164 | 65.4 | – | – |
| GUCUUGUCAGGAUAUCUUACAUAACAAUCGUAGUUACAAUUGGAGAAGGGACAUGAGGAUCACCCAUGUUAGCG | – | – | 32.9 | 36 |
| UGGUGUGAAGGAUAUACAUGAGGAUCACCCAUGUAUGAGGUGGAGGUUGAGGUGGAGGGUAGAAGGUCAGGUGG | – | – | 27.3 | 27 |
| UGUUUUCAUGUAGGAUAUGCUUGUCGUAGAUACGCAGAAGGACAUGAGGAUCACCCAUGUUAAUGCGACAGAGUUUAGAUUCUU | – | – | 17.5 | 31.9 |
| ACAUGAGGAUCACCCAUGUGAAACCAAUGGCUGACUUUGAGCUAGGAUAUUUGUGCAUAUCAAACAAAGAAGGAGCAUUACUGG | – | – | 41.1 | 37.9 |
| AGUUCUUGUGAAGGAUAUACGGCGGGUCGCGCAGUAGAAGGUCACAUGAGGAUCACCCAUGUCGACAUUGUGCAGUAUCGACAA | – | – | 82.9 | 465 |
| CCAUGGCAUGUAGGAUAUGUCUGACAAAGUCAGACAGAAGGACAUGAGGAUCACCCAUGUAAAAGAAAACCAACAUAGCCAUGG | – | – | 6.23 | 5.88 |
| AUUAUACAUGAGGAUCACCCAUGUAAUUAAUUAAUUAAGAUCUAGGAUAUCAGCUCGUUUAGAGCUGAGAAGGAGAUCACAUGU | 30.1 | 18.8 | – | – |
| GCUGCAUAGGCAGGAUAUGCAACAAUGAGAUGAAAAUACAUCUCAUUGACAUGAGGAUCACCCAUGUAGAAGGGCCUGUGCAGU | – | – | 16.3 | 18.9 |
| AUAUCUUACCAAGGAUAUUUAAGAUUUGUGUAGACAUGAGGAUCACCCAUGUGGCCUUAGUCACGGGAGAAGGUGGUUUGAUAU | 878 | 493 | – | – |
| AGAAGACAUGAGGAUCACCCAUGUGCACGUGGAGGAGGAUAUGCUAGUAGAAGAUAGAAUGCAGAAGGCCUAAGAA | 88 | 85.6 | – | – |
| ACAGAGCCUGACAUGAGGAUCACCCAUGUUAGAUUGUUAUGUUAGGAUAUUGUCUAGCAACUAGACAAGAAGGGAUGCUCUGUG | 20.1 | 14.3 | – | – |
| GAUCCUUCUGUUAGGAUAUGCUUUGGGCUUCCGCAGCAGAAGGAACAUGAGGAUCACCCAUGUCCAAUGCCGUC | – | – | 56.6 | 63.9 |
| GUCAGACGAGGAUAUAGAUUUAAGUACAUGAGGAUCACCCAUGUACACAUGUAUUUAGAUUUAGAAGGCGUCUGAC | – | – | 594 | 700 |
| AGUAGAUCAGGAUAUACAUGAAAGAUCAAAAUGUCACUACUACAUGAGGAUCACCCAUGUAGAAGGGAUCUACA | – | – | 52.9 | 36.7 |
| AUAAUGUAAGGAUAUCAGUCGACUAGCCUCGGCUAGUCGACUGAGAAGGUACAUGAGGAUCACCCAUGUGGUUC | – | – | 1130 | 484 |

| Sequence | apparent Kd [1] [nM] | apparent Kd [2] [nM] | apparent Kd [3] [nM] | apparent Kd [4] [nM] |
| --- | --- | --- | --- | --- |
| CUGAGCUCAGGAUAUACAUGAGGAUCACCCAUGUGUUCCUGCGACGUUAGUUGCACAUGUAGAAGGGAGUUCGG | – | – | 272 | 57.8 |
| CCAUGGUGGGCAGGAUAUCGUCCAGCUUGCGGACGAGAAGGGCUCAAACAUGAGGAUCACCCAUGUGAAGAGCGGGUUGUCCAA | – | – | 24.6 | 146 |
| AGAAAACAUGAGGAUCACCCAUGUGAGGAUAUCGAUGUCCAAGGGCGGGUGCGGGACUCGAGAAGGCACUUGGA | – | – | 76 | 64.3 |
| CUCAGCUCGUCAGGAUAUACGUCACUGCUUCGGCAGUGUGGUAAGAUCACAUGAGGAUCACCCAUGUAGAAGGGACGAGCUGAU | – | – | 11.7 | 248 |
| CCUCCCAAGUAAGGAUAUCGGCCAUAGUUAACUCGAGAAGGUACAUGAGGAUCACCCAUGUCGUCCCUACAGACUCCUCCCUCC | – | – | 9.19 | 9.15 |
| AAGCUGUGAGGAUAUACAUGAGGAUCACCCAUGUUAAGGAAGUCUUGGUUAAUUUGGAGUAGAAGGCGCUUAUU | – | – | 30.9 | 25.5 |
| CGAUAGGACAGAGGAUAUACACAUGAGGAUCACCCAUGUGAUUUCGGCGCGAAAGCGCCAAACAUGUAGAAGGCUGUCCUAUCG | – | – | 11.3 | 4.89 |
| GUCGGAAACGACAAUGAUAGGACUGAGGAUAUACAUAAGUUAGUCCAUACAUGAGGAUCACCCAUGUAGAAGGCAGUCCUAUCU | – | – | 7.78 | 33.4 |
| AAAGUACAUGAGGAUCACCCAUGUUGAAAAAAUCGAGGAUAUGCGAAAAAAAAAAAAAAAGCAGAAGGUGAAAAAA | 49 | 42.4 | – | – |
| ACAUGAGGAUCACCCAUGUAUUUGUAGGAUAUACUGUAUUGUUUAUUACUCUAAUUAAUAUGUUUGUAGAAGGACAUUGCAUGA | – | – | 8.39 | 9.86 |
| UUCAGCUCGUGAGGAUAUACAUGUGCUGGAAACAGCACUAUUGAGUUCACAUGAGGAUCACCCAUGUAGAAGGCACGAGCUGAG | – | – | 15.2 | 27.9 |
| CGUCUAUGCCAGAAGGCAUAAAACAUGAGGAUCACCCAUGUCAAAGACAUGAGGAUAUGGCAUAGACGAAAAGUGCGAAAGCAC | 17.9 | 4.97 | – | – |
| GGACGUCACAUCUACAUGAGGAUCACCCAUGUCUCUUGAUAUGAGGAUAUGUAUACGAAUCGUUUAUAGAAGGCAUGGACGUCC | 286 | 312 | – | – |
| GAGAAGUGAGGAUAUGCUGCUCGUCACUUGCGUGAUGAGUAGCAGAAGGCACAUGAGGAUCACCCAUGUAAAGG | – | – | 133 | 244 |
| AAAAUAGCAGGAUAUACAUGAGGAUCACCCAUGUUUAUUGGGCACUUGCUGACGUCGUGUAGAAGGGUUACGAC | – | – | 20.5 | 18.8 |
| AUCAUGUGAGGAUAUGUGAUCAACCUUCUGUAUAGAUGAUUACAGAAGGCACAUGAGGAUCACCCAUGUAGAUC | – | – | 70.9 | 79 |
| AUAAUGAGAGGAUAUACAUGAGGAUCACCCAUGUAAUUAACACGGCGAGCUCCAAUACGUAGAAGGCUCAUUUA | – | – | 49.2 | 35 |
| UCUGUCCUUGUCAGGAUAUCGAUGGUAAGACCAUGCGAGAAGGGACAUGAGGAUCACCCAUGUUCGACCUGGGU | – | – | 176 | 222 |
| AAUUCAAACAGAGGAUAUUGUUUAUCUCUAUUGCAAGAAGGCUGAUCUUACUACCCACUUAUGAAACAUGAGGAUCACCCAUGU | 34.6 | 30.1 | – | – |
| UGUUGUAUUACAGGAUAUCUAUUAUUUGUAUUUAGAGAAGGGUAUUCACAUGAGGAUCACCCAUGUAUAUACGAGGAAGUUGUG | 61.3 | 58.6 | – | – |
| GGUACUCAAAGAGUACCAAUACGAACAUGAGGAUCACCCAUGUAGGAUAUGCUAUGCAAAGCAUAGCAGAAGGACAUGUGCCUU | – | – | 41.7 | 276 |
| AAUUAAGAUCUAGGAUAUCACGUCGAUUAGACGUGAGAAGGAGAUCAUAACAUGAGGAUCACCCAUGUAUUACAUGAAUUAAUU | 28 | 25.9 | – | – |
| GUUGAAGUCACAGGAUAUACGUCGUCUGUUGCCGUAGAAGGGUGAACUCAGCCUGACCGUGACAUGAGGAUCACCCAUGUGACC | 15.3 | 19.6 | – | – |
| GCCGCAGGAACAGGAUAUGUGGGCAUAAAAUUAUACCAGGCCCACAUGAGGAUCACCCAUGUGACACAGAAGGGUUCCUAAAUA | 619 | 29.8 | – | – |
| UGAGCUACAGGAUAUACGUGACGACCGUGAGGUCGAAGGUUACAUGAGGAUCACCCAUGUAGAAGGGUAGUUCU | – | – | 148 | 148 |
| AAGAGACAUCAGAAGGGAGCCCGAAAGCGCAGCUCAGGAUAUGAGAUCUUAUGUAGUACGACAUGAGGAUCACCCAUGUCCGCG | 74.3 | 10.2 | – | – |
| GCGUGUAUAAGAUUUAUAAAACAGUCAGAAGGUGAUAAGACGACAUGAGGAUCACCCAUGUAAUUCAAGGAUAUGAUAAUACGC | 53.8 | 13.3 | – | – |
